OX1R antag-1: OX1R (human) antagonism | O43613 | OX1R-expressing cells, FRET antagonist read-out | inhibition, % at 6.6 µM | 330,000 tested, 1.8% active | AID 485270; in the data active = inhibition mostly above about 38%, no sharp cut-off; inactive = mostly below about 40%;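 note: 0% = agonist challenge alone and 100% = reference antagonist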
Target sequence (O43613 whole entry, looked up): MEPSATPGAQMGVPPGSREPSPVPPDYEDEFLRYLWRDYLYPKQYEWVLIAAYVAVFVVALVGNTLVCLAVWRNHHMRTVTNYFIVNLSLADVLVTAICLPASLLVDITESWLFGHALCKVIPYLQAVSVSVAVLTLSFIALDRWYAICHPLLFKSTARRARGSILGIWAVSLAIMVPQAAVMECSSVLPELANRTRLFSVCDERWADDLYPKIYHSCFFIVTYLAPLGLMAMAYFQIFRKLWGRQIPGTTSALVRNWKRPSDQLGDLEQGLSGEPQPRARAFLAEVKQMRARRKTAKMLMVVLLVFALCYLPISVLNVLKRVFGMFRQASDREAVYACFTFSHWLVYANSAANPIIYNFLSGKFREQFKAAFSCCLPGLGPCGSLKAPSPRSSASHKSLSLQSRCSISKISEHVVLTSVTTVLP
GPR7 antag: antagonists of human GPR7 (neuropeptides B/W receptor 1) | GPR7-expressing cells, fluorescence antagonist assay | inhibition, % at 4.4 µM | 290,000 tested, 1.1% active | AID 1861; in the data active = inhibition above about 16%, passing the limit was not always enough;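 note: cells stimulated with the agonist NPW; 0% = agonist with vehicle and 100% = vehicle without agonist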
CHO parental Ca: signal in parental CHO cells, OX1R antagonist counter-screen | 330,000 tested, 0.63% active | parental CHO-K1, ATP-induced calcium, Fluo-8 fluorescence | AID 463079 | inhibition, % at 5.6 µM;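 active = inhibition above that plate's mean sample inhibition plus 3 SD, cut at about 26% in these data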;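 note: 0% = ATP-challenged DMSO wells and 100% = DMSO wells without ATP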
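Assay system: parental CHO cells; Read-out basis: percent inhibition of ATP-evoked calcium rise, normalized to controls; Benchmarks: ATP and no-ATP DMSO wells; Compound dosing: single nominal dose of 5.6 µM per compound; Signal: Fluo-8 calcium dye fluorescence; Also added: ATP as calcium-mobilizing challenge; Repeats: singlicate.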
OX1R antag-2: blocks the human orexin 1 receptor. inhibition, % at 5 µM. O43613. AID 434989. CHO/OX1R cells, Fluo-8 calcium fluorescence, orexin A. 330,000 tested, 0.43% active;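 active = inhibition above its plate's threshold, mean inhibition of all tested compounds on the plate plus 3 SD, cut at about 37% in these data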;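 note: 0% = orexin A challenge wells and 100% = SB-334867-A antagonist wells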
MPTP inh: blocks calcium-induced mitochondrial swelling | isolated mouse mitochondria, Ca2+ swelling absorbance, 30 min | inhibition, % at 10 µM | 360,000 tested, 1.4% active | AID 602449;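 active = inhibition of 50% or more, scaled per plate between neutral and stimulator controls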;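 note: 0% = DMSO wells given calcium and 100% = 1 mM EGTA wells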
* = called active by the depositor; nt = no result given. Sampled rows, rich in hits. Any-hit rate of the full collection: about 3.8%.

SMILES	OX1R antag-1	GPR7 antag	CHO parental Ca	OX1R antag-2	MPTP inh
COCC(=O)Nc1cc(Cl)c(OC)cc1OC	15	-6	1	-2	1
Cc1cc(Cl)ccc1OCCCC(=O)N/N=C/c1cccc([N+](=O)[O-])c1	4	-10	-12	-14	5
CCc1nnc(NC(=O)CSc2nnc(Cc3cc(=O)[nH]c(=O)[nH]3)n2-c2ccc(OC)cc2)s1	16	11	12	-11	1
Cc1csc(=O)n1CCC(=O)OCc1nnc(-c2ccc([N+](=O)[O-])cc2)o1	50*	nt	-12	-16	-1
CC(=O)Nc1ccc2oc(-c3cc(F)c(F)cc3Cl)nc2c1	31	4	-3	0	0
NNC(=S)Nc1ccc(Cl)cc1	10	-4	-18	-7	0
O=C(COC(=O)c1cc(-c2ccccc2)nc2ccccc12)NCC1CCCO1 (configuration not stated)	54	0	-14	-17	-2
Cn1c(SCc2cccc([N+](=O)[O-])c2)nc2ccccc2c1=O	54*	nt	36*	68*	11
Cc1ccc2cccc(OCC(=O)N3CC(C)CC(C)C3)c2n1 (configuration not stated)	16	17*	-10	-24	-2
O=C(Oc1ccccc1C(=O)Oc1ccccc1)c1cccnc1	8	-10	-3	1	-1
N=c1c(C(=O)NCC2CCCO2)cc2c(=O)n3ccccc3nc2n1Cc1cccnc1 (configuration not stated)	73*	-5	2	-3	-2
CC(=O)c1ccc(NC(=O)c2cc(CC(C)C)on2)cc1	2	-9	36*	-7	-2
Cc1ccc(S(=O)(=O)/N=C2/NC(=O)/C(=C/c3cc([N+](=O)[O-])ccc3O)S2)cc1	20	17	48*	43*	-1
CC(=O)c1ccc(OCC(O)COc2ccc(C(C)=O)cc2)cc1	13	5	-1	-13	0
COc1cc(C(=S)N2CCOCC2)ccc1OC(=O)c1ccccc1[N+](=O)[O-]	61*	-17	-9	9	-1
Cc1ccnc(NC(=O)COc2ccc3oc4c(c3c2)CCCC4)c1	54*	-4	-33	7	-1
Cc1noc(C)c1COc1ccc(C(=O)NNC(=O)c2ccccc2O)cc1	9	nt	1	-24	0
Cc1ccc(C)c(N2CC(C(=O)Nc3nccs3)CC2=O)c1 (configuration not stated)	45	8	-10	-14	-1
N=c1c(C(=O)NCC2CCCO2)cc2c(=O)n3ccccc3nc2n1Cc1ccco1 (configuration not stated)	57*	-7	-10	-10	-4
O=C(Nc1ccc(OC(F)F)cc1)c1cc(S(=O)(=O)N2CCOCC2)ccc1N1CCCC1	nt	nt	nt	nt	1
O=C(CCN1CCCCCC1)c1ccccc1	14	12	-10	-4	-2
COc1ccc(C(=O)c2c3ccc([N+](=O)[O-])cc3[n+]([O-])n2CCCC(N)=O)cc1	55	nt	-5	-5	-1
COc1ccc(NC(=O)c2cccc(Oc3ccccc3)c2)cn1	6	-4	-11	7	0
Cc1ccc(/C=C2\SC(=S)N(CCC(=O)NNS(=O)(=O)c3ccc(C)cc3)C2=O)cc1	11	21*	-11	-11	7
O=C(c1cc(COc2ccc3c(c2)CCCC3)on1)N1CCCC1	13	-12	6	-6	-2
SMILES	OX1R antag-1	GPR7 antag	CHO parental Ca	OX1R antag-2	MPTP inh
COc1ccccc1C(=O)Nc1nc(-c2ccc3c(c2)OCCO3)cs1	47*	-13	-11	-43	0
CCOC(=O)c1cc([N+](=O)[O-])sc1NC(=O)CC	61*	-8	-8	-14	1
CC1(C)CC(N=C2C([N+](=O)[O-])=CC=C3C2=NC2(CCCCC2)N3O)CC(C)(C)N1	74*	0	8	-2	7
CCn1nc(C)cc1-c1nnc(Sc2ncc([N+](=O)[O-])s2)n1C	52*	-1	24	8	-1
COc1ccc(/C=C(\C#N)c2n[nH]c(Cn3cncn3)n2)cc1	24	20*	-15	-18	-2
CC(=O)Nc1cccc(C(=O)NNC(=O)c2n[nH]c(=O)c3ccccc23)c1	4	nt	-22	-5	2
Cc1cc(C)cc(Cn2c3ccc(NC(=O)NCCc4cccs4)cc3c(=O)n2C)c1	nt	nt	nt	nt	-1
CCOC(=O)c1c(NC(=O)CN2CCN(C(=O)c3ccco3)CC2)sc2c1CCCC2	15	0	60*	70*	-1
CCOc1ccc(C(=O)Nc2cc(-c3nc4ccccc4[nH]3)ccc2Cl)cc1[N+](=O)[O-]	68*	-11	-6	-2	12
CCOC(=O)c1c(CSc2ccccc2)n(C)c2cc(Br)c(OCC(O)CNC(CO)(CO)CO)cc12 (configuration not stated)	13	-10	90*	45	-1
Cc1ccc(S(=O)(=O)N2[C@@H](c3ccc(Br)cc3)C(C(=O)O)=CC[C@H]2c2ccc(C(C)C)cc2)cc1	20	nt	75*	54*	-1
N#Cc1ccc(/C=C/C(=O)c2cccnc2)cc1	13	0	-1	-11	0
COc1ccc(OC)c(NC(=O)c2ccccc2NS(=O)(=O)c2cccc3cccnc23)c1	64*	-16	-9	6	-1
Cc1cccc(OCCSc2nc3ncnc(N)c3[nH]2)c1	20	16*	-12	-10	1
CSc1nc2nc(-c3cccs3)cc(C(F)(F)F)c2c(=O)[nH]1	7	-12	0	-14	2
COc1cc(/C=C(/C#N)C(=O)Nc2ccccc2)c(Br)cc1OCc1ccc(C(=O)O)cc1	23	-20	59*	65*	4
O=C(NCc1ccc2c(c1)OCO2)c1cc([N+](=O)[O-])ccc1N1CCCCC1	26	37*	-19	-21	2
CC(C)n1c(=NC(=O)c2ccco2)c(C#N)cc2c(=O)n3ccccc3cc21	54*	-4	-10	-24	-1
C=CCNc1nc2c(c(=O)n(C)c(=O)n2C)n1Cc1ccc(F)cc1	29	-6	40*	-31	13
Cc1nc2ccc(NC(=S)N3CCOCC3)cc2nc1C	13	-11	-4	-7	-1
COc1ccc(OC[C@@H](O)CNC(=O)c2cccc3c2C(=O)c2ccc(Cl)cc2S3(=O)=O)cc1	42*	nt	-35	-22	-2
COC(=O)N1CCCCC1c1cc(C(=O)Nc2ccc(OC)cc2C)no1 (configuration not stated)	nt	nt	nt	nt	0
Cc1ccc(OCCCCn2cnc3ccccc32)cc1	16	-1	4	21	1
COc1cc(CNC(=O)c2ccc3c(c2)S(=O)(=O)c2ccccc2C3=O)cc(OC)c1	18	nt	-13	-14	-4
COC(CNC(=O)C1CCC(CNS(=O)(=O)c2c(C)cc(C)cc2C)CC1)OC (configuration not stated)	0	-5	-3	4	0
CCCCN1CC[C@H]2C=CC[C@@H](C(=O)Nc3ccc(Cl)c(C(F)(F)F)c3)[C@H]2C1=O	44	nt	-7	3	0

Source: PubChem (several laboratories)
